Three compounds from ChEMBL document CHEMBL3351905, “Cyclic Penta- and Hexaleucine Peptides without N-Methylation Are Orally Absorbed” (ACS Med Chem Lett, 2014) can be followed below.

Each structure is given as a SMILES string. Peptide text beside a SMILES is read from it. Some results are limits rather than exact numbers.

A word on the clearance: it is the rate of elimination divided by the concentration. For orientation: Papp means a coefficient for how fast a substance crosses the barrier. The bioavailability is the share of a dose that reaches the circulation, judged against a reference dose that is usually intravenous. A low value points to poor availability.

A short description of data set [1]: Permeability in human Caco2 cells at 10 uM by LC-MS method. It is filed as ADME, cell-based. The conditions noted are these: caco-2, 10 µM. A digest of the protocol: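 Caco-2 monolayers; compound at 10 μM, cyclosporin A comparator at 30 μM; medium 0.05% DMSO in HEPES buffer, pH 7.4, 37 °C; apparent permeability in cm·s–1.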
In general terms: Caco-2 cells form a polarised layer with tight junctions and transporters.

The nature of data set [2]: Clearance in Wistar rat at 1 mg/kg, iv by LC-MS method. It is filed as ADME, organism-based. The following applies: in vivo. On the set-up: dose 1 mg/kg, route intravenous.
Data set [3] is described as follows: Apparent permeability in RRCK cells at 8 uM at pH 7.4 incubated for 2 hrs by LC-MS/MS method. Type of data set: ADME, cell-based, Canis lupus familiaris, MDCKII-LE. The conditions noted are these: dog, MDCK.
Data set [4] can be described thus: Oral bioavailability in Wistar rat at 10 mg/kg measured over 8 hrs by LC-MS method. The conditions noted are these: in vivo. It is filed as ADME, organism-based.
Data set [5] is described as follows: Apparent permeability in RRCK cells at 8 uM at pH 7.4 incubated for 2 hrs by LC-MS/MS method relative to CSA. Type of data set: ADME, cell-based, Canis lupus familiaris. The following applies: dog, mdckii-le, pH 7.4, 2 h. A digest of the protocol:
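RRCK monolayers (no active transporters); compound at 8 μM alongside cyclosporin A at 8 μM; medium 0.05% DMSO in HEPES buffer, pH 7.4, 37 °C; apparent permeability expressed in cm·s–1.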

As to `CC(C)C[C@@H]1NC(=O)[C@H](CC(C)C)NC(=O)[C@H](CC(C)C)NC(=O)[C@@H](CC(C)C)NC(=O)[C@H](CC(C)C)NC(=O)[C@H](CC(C)C)NC1=O`, the permeability result in data set [1] was “permeable”. Moreover, the clearance in data set [2] was 24.1 mL/min/kg. The Papp at 2 h, 8 µM in data set [3] was more than 1 ×10⁻⁶ cm/s. The same compound returned a bioavailability in data set [4] of 9%. In addition, the “fold change (FC)” value in data set [5] was 2.

For the compound `CC(C)C[C@@H]1NC(=O)[C@H](CC(C)C)NC(=O)[C@H](CC(C)C)NC(=O)[C@H](CC(C)C)NC(=O)[C@H](CC(C)C)NC(=O)[C@H](CC(C)C)NC1=O`, the permeability result in data set [1] is reported as “permeable”. Further, in data set [2], the clearance turned out to be 4.7 mL/min/kg. In addition, in data set [3], the apparent permeability coefficient (Papp) at 2 h, 8 µM was more than 1 ×10⁻⁶ cm/s. Also, the bioavailability in data set [4] amounted to 17%. In addition, the “fold change (FC)” value in data set [5] came to 2.

Turning to `CC(C)C[C@@H]1NC(=O)[C@H](CC(C)C)NC(=O)[C@H](CC(C)C)NC(=O)[C@H](CC(C)C)NC(=O)[C@H](CC(C)C)NC1=O` (cyclo(LLLLL)), the permeability result in data set [1] was “permeable”. In addition, the apparent permeability (Papp) at 2 h, 8 µM in data set [3] came out at 1.7 ×10⁻⁶ cm/s. This compound registered a bioavailability in data set [4] of 4%.
